According to ChEMBL document CHEMBL1135676, “Comparative molecular field analysis of substrates for an aryl sulfotransferase based on catalytic mechanism and protein homology modeling” (J Med Chem, 2002):

Experiments:
not read [1] = substrate: Oc1ccc2ccccc2c1; test: not read
not read [2] = substrate: Oc1ccccc1; test: not read
[3] = target: Aryl sulfotransferase IV (Rattus norvegicus); test: (§1) Apparent Michaelis constant (Km) against Arylsulfotransferase (AST IV)
Summary of the method: (§2)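 Recombinant rat hepatic AST IV, expressed in E. coli and purified. Each reaction held 1.0 μg enzyme, 0.2 mM PAPS, 8.3 mM 2-mercaptoethanol, varying substrate and 0.25 M potassium phosphate at pH 7.0. Mixtures were preincubated 2 min at 37 °C, started with enzyme, run 10 min at 37 °C and stopped with methanol. Substrate-dependent PAP formation was read by HPLC and corrected with substrate-free controls. kcat is in min⁻¹ and apparent Km in M.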

[4] = substrate: CC(=O)Nc1ccc(O)cc1; test: as §1
Summary of the method: as §2

[5] = substrate: CC(C)[C@H](O)c1ccccc1; test: as §1
Summary of the method: as §2

[6] = substrate: CCCCCCCCCc1ccc(O)cc1; test: as §1
Summary of the method: as §2

[7] = substrate: CCCCCCCc1ccc(CO)cc1; test: as §1
Summary of the method: as §2

[8] = substrate: CCCCCCCc1ccc(O)cc1; test: as §1
Summary of the method: as §2

[9] = substrate: CCCCCC[C@H](O)c1ccccc1; test: as §1
Summary of the method: as §2

[10] = substrate: CCCCCCc1ccc(CO)cc1; test: as §1
Summary of the method: as §2

[11] = substrate: CCCCC[C@H](O)c1ccccc1; test: as §1
Summary of the method: as §2

[12] = substrate: CCCCCc1ccc(CO)cc1; test: as §1
Summary of the method: as §2

[13] = substrate: CCCCCc1ccc(O)cc1; test: as §1
Summary of the method: as §2

[14] = substrate: CCCC[C@H](O)c1ccccc1; test: as §1
Summary of the method: as §2

[15] = substrate: CCCCc1ccc(CO)cc1; test: as §1
Summary of the method: as §2

[16] = substrate: CCCCc1ccc(O)cc1; test: as §1
Summary of the method: as §2

[17] = substrate: CCCN(O)c1ccccc1; test: as §1
Summary of the method: as §2

[18] = substrate: CCC[C@H](O)c1ccccc1; test: as §1
Summary of the method: as §2

[19] = substrate: CCCc1ccc(CO)cc1; test: as §1
Summary of the method: as §2

[20] = substrate: CCCc1ccc(O)cc1; test: as §1
Summary of the method: as §2

[21] = substrate: CCN(O)c1ccccc1; test: as §1
Summary of the method: as §2

[22] = substrate: CC[C@H](O)c1ccccc1; test: as §1
Summary of the method: as §2

[23] = substrate: CCc1ccc(O)cc1; test: as §1
Summary of the method: as §2

[24] = substrate: CN(O)c1ccccc1; test: as §1
Summary of the method: as §2

[25] = substrate: CN[C@@H](C)C(O)c1ccccc1; test: as §1
Summary of the method: as §2

[26] = substrate: CN[C@H](C)[C@H](O)c1ccccc1; test: as §1
Summary of the method: as §2

[27] = substrate: COC(=O)[C@@H](N)Cc1ccc(O)cc1; test: as §1
Summary of the method: as §2

[28] = substrate: C[C@@H](O)c1ccccc1; test: as §1
Summary of the method: as §2

[29] = substrate: C[C@H](O)c1ccccc1; test: as §1
Summary of the method: as §2

[30] = substrate: Cc1ccc(CO)cc1; test: as §1
Summary of the method: as §2

[31] = substrate: Cc1ccc(O)cc1; test: as §1
Summary of the method: as §2

[32] = substrate: O=C(CBr)Nc1ccc(O)cc1; test: as §1
Summary of the method: as §2

[33] = substrate: O=[N+]([O-])c1ccc(CO)cc1; test: as §1
Summary of the method: as §2

[34] = substrate: O=[N+]([O-])c1ccc(O)c(Cl)c1; test: as §1
Summary of the method: as §2

[35] = substrate: OC1CCCc2ccccc21; test: as §1
Summary of the method: as §2

[36] = substrate: OCc1c[nH]c2ccccc12; test: as §1
Summary of the method: as §2

[37] = substrate: OCc1ccc2ccccc2c1; test: as §1
Summary of the method: as §2

[38] = substrate: OCc1cccc2ccccc12; test: as §1
Summary of the method: as §2

[39] = substrate: OCc1ccccc1; test: as §1
Summary of the method: as §2

[40] = substrate: OCc1ccoc1; test: as §1
Summary of the method: as §2

[41] = substrate: ONc1ccc(Cl)cc1; test: as §1
Summary of the method: as §2

[42] = substrate: ONc1ccccc1; test: as §1
Summary of the method: as §2

[43] = substrate: Oc1ccc(-c2ccccc2)cc1; test: as §1
Summary of the method: as §2

[44] = substrate: [H][C@]12CC3(c4ccc(O)cc4)C[C@]([H])(C1)C[C@@]([H])(C3)C2; test: as §1
Summary of the method: as §2

B1: Sulfotransferase 1A1 (Rattus norvegicus) (protein)
chain: MEFSRPPLVHVKGIPLIKYFAETIGPLQNFTAWPDDLLISTYPKSGTTWMSEILDMIYQGGKLEKCGRAPIYARVPFLEFKCPGVPSGLETLEETPAPRLLKTHLPLSLLPQSLLDQKVKVIYIARNAKDVVVSYYNFYNMAKLHPDPGTWDSFLENFMDGEVSYGSWYQHVKEWWELRHTHPVLYLFYEDIKENPKREIKKILEFLGRSLPEETVDSIVHHTSFKKMKENCMTNYTTIPTEIMDHNVSPFMRKGTTGDWKNTFTVAQNERFDAHYAKTMTDCDFKFRCEL
Km (not read [1]): 8 µM | Vmax (not read [1]): 1.13 µM/min | Km (not read [2]): 19 µM | Vmax (not read [2]): 0.35 µM/min | Km [3]: 60 µM | Vmax [3]: 0.182 µM/min | Km [4]: 92 µM | Vmax [4]: 0.181 µM/min | Km [5]: 1360 µM | Vmax [5]: 0.0061 µM/min | Km [6]: 109 µM | Vmax [6]: 0.091 µM/min | Km [7]: 410 µM | Vmax [7]: 0.133 µM/min | Km [8]: 61 µM | Vmax [8]: 0.132 µM/min | Km [9]: 20 µM | Vmax [9]: 0.0052 µM/min | Km [10]: 30 µM | Vmax [10]: 0.0967 µM/min | Km [11]: 7 µM | Vmax [11]: 0.0021 µM/min | Km [12]: 20 µM | Vmax [12]: 0.109 µM/min | Km [13]: 9 µM | Vmax [13]: 0.208 µM/min | Km [14]: 10 µM | Vmax [14]: 0.0305 µM/min | Km [15]: 30 µM | Vmax [15]: 0.13 µM/min | Km [16]: 5 µM | Vmax [16]: 0.296 µM/min | Km [17]: 161 µM | Vmax [17]: 0.0986 µM/min | Km [18]: 360 µM | Vmax [18]: 0.0085 µM/min | Km [19]: 40 µM | Vmax [19]: 0.178 µM/min | Km [20]: 6 µM | Vmax [20]: 0.427 µM/min | Km [21]: 650 µM | Vmax [21]: 0.273 µM/min | Km [22]: 240 µM | Vmax [22]: 0.0099 µM/min | Km [23]: 10 µM | Vmax [23]: 0.41 µM/min | Km [24]: 119 µM | Vmax [24]: 0.085 µM/min | Km [25]: 6990 µM | Vmax [25]: 0.0225 µM/min | Km [26]: 11000 µM | Vmax [26]: 0.0404 µM/min | Km [27]: 4000 µM | Vmax [27]: 0.35 µM/min | Km [28]: 1730 µM | Vmax [28]: 0.0206 µM/min | Km [29]: 250 µM | Vmax [29]: 0.0337 µM/min | Km [30]: 600 µM | Vmax [30]: 0.508 µM/min | Km [31]: 10 µM | Vmax [31]: 0.32 µM/min | Km [32]: 22 µM | Vmax [32]: 0.095 µM/min | Km [33]: 199 µM | Vmax [33]: 0.0206 µM/min | Km [34]: 5 µM | Vmax [34]: 0.028 µM/min | Km [35]: 30 µM | Vmax [35]: 0.0287 µM/min | Km [36]: 29 µM | Vmax [36]: 0.0332 µM/min | Km [37]: 26 µM | Vmax [37]: 0.0776 µM/min | Km [38]: 30 µM | Vmax [38]: 0.026 µM/min | Km [39]: 50 µM | Vmax [39]: 0.0305 µM/min | Km [40]: 960 µM | Vmax [40]: 0.0102 µM/min | Km [41]: 26 µM | Vmax [41]: 0.035 µM/min | Km [42]: 230 µM | Vmax [42]: 0.043 µM/min | Km [43]: 91 µM | Vmax [43]: 0.212 µM/min | Km [44]: 1 µM | Vmax [44]: 0.0472 µM/min
